Assay results: PMC7357868 (ACS chemical biology, 2019)

Experiments:
recombinant hpol κ = settings: cited from earlier work
[1] = tested on: hpol κ-deficient HAP-1 cells; assay: Alkaline comet assay; type: cell-based, human; settings: 100 μM TMZ alone, 1 h
How it was run: (§1)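 100 000 HAP-1 cells per well, test compound 0.5 μM alone or with alkylating agent (100 μM), 1 h; DMSO control. Cells embedded in low-melting agarose (200–300 per well), lysed 1 h, alkaline unwinding (200 mM NaOH, 1 mM EDTA) 20 min RT, electrophoresis 21 V, 30 min, 4 °C, SYBR Gold stain. Read-out is % DNA in tail per cell; ≥20 cells per replicate, three biological replicates, mean ±SD.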

[2] = tested on: hpol κ-deficient HAP-1 cells; assay: Clonogenic survival assay; type: cell-based, human; settings: 250 μM TMZ alone
[3] = tested on: hpol κ-proficient HAP-1 cells; assay: Alkaline comet assay; type: cell-based, human; settings: 100 μM TMZ alone, 1 h
How it was run: as §1

[4] = tested on: hpol κ-proficient HAP-1 cells; assay: Clonogenic survival assay; type: cell-based, human; settings: 250 μM TMZ alone, 1 h, 10 days culture

SMILES | IC50 (recombinant hpol κ) | DNA damage (% DNA in tail) over control [1] | colonies formed relative to untreated cells [2] | DNA damage (% DNA in tail) over untreated cells [3] | colonies formed relative to untreated cells [4]
CCOc1nc2cccc(C(=O)OC(C)OC(=O)OC3CCCCC3)c2n1Cc1ccc(-c2ccccc2-c2nn[nH]n2)cc1 (stereo not drawn) [candesartan, candesartan cilexetil] | tens of micromolar | – | – | – | –
Cn1nnc2c(C(N)=O)ncn2c1=O [TMZ, temozolomide, reference compound] | – | significantly greater amount of DNA damage over control | less than 50% | approximately sevenfold | ~ 75%
CC(C)c1ccc2c(c1)c(SC(C)(C)C)c(CC(C)(C)C(=O)O)n2Cc1ccc(Cl)cc1 [MK-886] | tens of micromolar | – | – | – | –
